According to article PMC4138072 (Biochemistry, 2014):
Entries after “also recorded” stand apart in the source; their conditions may differ.

What was measured:
[1] = biological target: T1, SmARG (S. mansoni arginase) (Schistosoma mansoni, UniProt Q6WVP6); test: Isothermal titration calorimetry of SmARG–inhibitor complexes; type: binding; details: ITC Kd
T1 sequence (Q6WVP6 1-364): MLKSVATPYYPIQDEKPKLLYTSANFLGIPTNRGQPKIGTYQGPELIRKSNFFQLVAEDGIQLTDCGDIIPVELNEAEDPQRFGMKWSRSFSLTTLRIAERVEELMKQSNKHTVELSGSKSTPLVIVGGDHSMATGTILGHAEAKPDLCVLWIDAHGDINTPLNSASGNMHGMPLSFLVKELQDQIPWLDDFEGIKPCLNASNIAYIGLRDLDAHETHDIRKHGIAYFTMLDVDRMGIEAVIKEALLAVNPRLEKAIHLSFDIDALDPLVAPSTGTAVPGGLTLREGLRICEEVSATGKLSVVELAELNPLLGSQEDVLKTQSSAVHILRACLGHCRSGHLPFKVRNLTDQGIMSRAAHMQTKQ

[2] = system: S. mansoni schistosomula; test: Helminth fluorescence bioassay; type: cell-based, Schistosoma mansoni; details: 100 μM, in vitro cocultivation
Procedure, shortened: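 S. mansoni schistosomula were mechanically transformed and exposed to test compound at 100 μM final. Incubation was 24 h (also 72 h) at 37 °C in humidified 5% CO2. Viability was then scored by the helminth fluorescence bioassay, in duplicate.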

[3] = biological target: T1, SmARG (S. mansoni arginase); test: Colorimetric arginase activity assay; type: biochemical; details: Figure S2b
Procedure, shortened: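 Recombinant SmARG was expressed in E. coli BL21(DE3) and purified by Talon affinity then size exclusion into bicine pH 8.5 with 100 μM MnCl2. Reactions used 0.5–50 mM L-arginine in 50 mM EPPS pH 8.5 with 100 μM MnCl2, started with 1 μM enzyme at 21 °C and stopped after 1 min with acid/α-isonitrosopropiophenone. Samples were heated 1 h at 90 °C and urea read at A550. Ki came from a competitive-inhibition Michaelis–Menten fit, in triplicate.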

[4] = system: human arginase I; details: cited from earlier work
[5] = system: human arginase I; test: Isothermal titration calorimetry, human arginase I; type: binding; details: ITC Kd, human arginase I versus SmARG

enhancement of affinity compared with the parent SmARG–ABH complex [1] [fold] | SMILES | schistosomula viability or morphology ([2]; 24 h, 37 °C, absence of host) | schistosomula viability or morphology ([2]; 72 h (data not shown)) | also measured
 | N=C(NO)NCC[C@H](N)C(=O)O [nor-NOHA, nor-N-hydroxy-L-arginine] | no significant difference; also recorded: do not affect parasite viability | no significant difference | more effective than ABH in binding to SmARG ([1]; N-hydroxyguanidinium moiety versus tetrahedral boronate anion of ABH): ~4 fold
5 | N[C@@](CCCCB(O)O)(C(=O)O)C1CCN(Cc2ccc(Cl)c(Cl)c2)CC1 (racemic) [ABHDP, (R)-2-amino-6-borono-2-[1-(3,4-dichlorobenzyl)piperidin-4-yl]hexanoic acid] |  |  | 
 | Cl.O=C(O)CCP(CCC(=O)O)CCC(=O)O [TCEP, Tris(2-carboxyethyl)phosphine hydrochloride] |  |  | SmARG activity in the presence of reducing reagents [3]: severely attenuated
 | N[C@@H](CCCCB(O)O)C(=O)O [ABH, 2(S)-amino-6-boronohexanoic acid] | no significant difference; also recorded: do not affect parasite viability | no significant difference | preferential inhibition of human arginase I compared with nor-NOHA [4]: at least 10 fold; tighter binding to human arginase I than to SmARG [5]: 260 fold
2 | N[C@](CCCCB(O)O)(CCN1CCCCC1)C(=O)O [ABHPE, (R)-2-amino-6-borono-2-[2-(piperidin-1-yl)ethyl]hexanoic acid] |  |  | 
